Assay results: ChEMBL document CHEMBL1629448, “Identification and synthesis of novel inhibitors of acetyl-CoA carboxylase with in vitro and in vivo efficacy on fat oxidation” (J Med Chem, 2010)
Active and inactive are the calls of the source. The rule behind the calls is not given here.

Legend:
[1] = Half life in Wistar rat plasma at 10 mg/kg, po; format: ADME, organism-based; parameters: dose 10 mg/kg, route oral
In short: (§1)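 Female Wistar rats given a single oral dose of 10 mg/kg in 10% DMSO. Plasma and liver sampled at eight time points over 24 h, three animals killed per time point. Drug levels measured by LC-MS/MS with an internal standard. […] Values are means ± SD (n = 3).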

[2] = Drug concentration in Wistar rat liver at 10 mg/kg, po measured 6 hrs post dose; format: ADME, organism-based; parameters: dose 10 mg/kg, route oral; conditions: read-out: Drug uptake; in short: as §1
[3] = Cmax in Wistar rat plasma at 10 mg/kg, po; format: ADME, organism-based; parameters: dose 10 mg/kg, route oral; in short: as §1
[4] = Cmax in Wistar rat liver at 10 mg/kg, po; format: ADME, organism-based; parameters: dose 10 mg/kg, route oral; in short: as §1
Rattus norvegicus [5] = test: Plasma concentration in Wistar rat at 3 mg/kg, iv measured immediately after dosing; format: ADME, organism-based; parameters: dose 3 mg/kg, route intravenous; conditions: in vivo
In short: (§2)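 Wistar rats given an intravenous bolus of 3 mg/kg in 5% solutol solution. Plasma sampled at eight time points over 24 h. Drug quantified by LC-MS/MS against an internal standard. C0h is the concentration immediately after dosing; AUC0-inf, clearance, t1/2 and Vdss were also derived.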

[6] = AUC (0 to infinity) in Wistar rat plasma at 3 mg/kg, iv; format: ADME, organism-based; parameters: dose 3 mg/kg, route intravenous, time infinity; in short: as §2
[7] = target: T1, Peroxisome proliferator-activated receptor gamma (Homo sapiens) (UniProt P37231); test: Inhibition of PPARgamma
T1 sequence (whole entry): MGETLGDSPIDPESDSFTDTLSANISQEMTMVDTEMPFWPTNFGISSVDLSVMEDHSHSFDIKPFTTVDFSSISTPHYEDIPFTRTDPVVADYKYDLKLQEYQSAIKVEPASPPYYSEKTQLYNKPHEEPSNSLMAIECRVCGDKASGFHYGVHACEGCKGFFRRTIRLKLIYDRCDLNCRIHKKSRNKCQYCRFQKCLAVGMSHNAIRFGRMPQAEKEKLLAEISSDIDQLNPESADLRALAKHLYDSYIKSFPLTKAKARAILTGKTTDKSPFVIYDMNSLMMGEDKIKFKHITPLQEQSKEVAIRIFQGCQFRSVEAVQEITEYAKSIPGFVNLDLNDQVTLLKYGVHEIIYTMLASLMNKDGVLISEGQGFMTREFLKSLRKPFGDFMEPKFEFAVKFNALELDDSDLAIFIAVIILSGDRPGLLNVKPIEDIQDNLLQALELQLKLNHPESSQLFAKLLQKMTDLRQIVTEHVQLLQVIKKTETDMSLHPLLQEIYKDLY

[8] = Drug concentration in Wistar rat plasma at 10 mg/kg, po measured 6 hrs post dose; format: ADME, organism-based; parameters: dose 10 mg/kg, route oral; conditions: read-out: Drug uptake; in short: as §1
[9] = Clearance in Wistar rat plasma at 3 mg/kg, iv; format: ADME, organism-based; parameters: dose 3 mg/kg, route intravenous; in short: as §2
[10] = Inhibition of N-terminal His-tagged rat recombinant ACC2 expressed in high five insect cells by ATP consumption assay
[11] = Oral bioavailability in Wistar rat at 10 mg/kg; format: ADME, organism-based; conditions: in vivo
[12] = Tmax in Wistar rat liver at 10 mg/kg, po; format: ADME, organism-based; parameters: dose 10 mg/kg, route oral; in short: as §1
[13] = Half life in Wistar rat liver at 10 mg/kg, po; format: ADME, organism-based; parameters: dose 10 mg/kg, route oral; in short: as §1
[14] = Half life in Wistar rat plasma at 3 mg/kg, iv; format: ADME, organism-based; parameters: dose 3 mg/kg, route intravenous; in short: as §2
Rattus norvegicus [15] = test: Stimulation of fat oxidation in Wistar rat assessed as decrease in respiratory quotient at 50 mg/kg, po administered 2 hrs before lipid load; format: functional, organism-based; parameters: dose 50 mg/kg
In short: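 Female Wistar rats housed singly in calorimetry cages, acclimated at least 12 h. Dosed orally with 50 mg/kg or vehicle. Two hours later, oral 10 mL/kg 20% Lipofundin MCT (2 g fat/kg) or PBS. O₂ and CO₂ measured every 17 min per cage for 1 min. RQ is CO₂ production/O₂ consumption.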

What does the source list for `CC(=O)N[C@@H](C)CCc1ccc(Oc2ccc(OC(C)C)nc2)cc1`?
half-life [1]: 1.8 h; concentration at 6 h [2]: 7.59 µM; Cmax [3]: 3.5 µM; Cmax [4]: 21.8 µM; concentration (Rattus norvegicus [5]): 5.2 µM; AUC(0-inf) [6]: 5.6 µM·h; inhibition [7]: inactive; concentration at 6 h [8]: 1.59 µM; clearance [9]: 26.7 mL/min/kg; IC50 [10]: 400 nM; bioavailability [11]: 98%; Tmax [12]: 2 h; half-life [13]: 3 h; half-life [14]: 1.5 h; Activity (Rattus norvegicus [15]): Active
